Columns and labels:
OVCAR-4 [1] = experiment: Percent growth of NCI cell line, ovarian: OVCAR-4 exposed for 48 hr at 10e-6 concentration; assay type: functional, Homo sapiens
Summary of the method: (§1)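 NCI panel cell lines exposed 48 h to 10^-8, 10^-6 and 10^-4 M drug; read-out is percent growth at each concentration.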

DU-145 [2] = experiment: Percent growth of NCI cell line, prostate: DU-145 exposed for 48 hr at 10e-6 concentration; assay type: functional, Homo sapiens; summary of the method: as §1
786-0 [3] = experiment: Percent growth of NCI cell line, renal: 786-0 exposed for 48 hr at 10e-8 concentration; assay type: functional, Homo sapiens; summary of the method: as §1
[4] = Percent growth of NCI cell line, leucemia K562 exposed for 48 hr at 10e-4 concentration; assay type: functional, Homo sapiens; summary of the method: as §1
LoVo [5] = experiment: Cytotoxicity activity on LoVo/Dx human adenocarcinoma cell line after 144 hr of drug exposure; assay type: functional, cell-based
Summary of the method: (§2)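 LoVo (sensitive) and LoVo/Dx (resistant) human colon adenocarcinoma cells seeded at 2.5 × 10^5 cells/mL medium; drug solutions added to culture.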

MCF7 [6] = experiment: Percent growth of NCI cell line, breast: MCF-7 exposed for 48 hr at 10e-4 concentration; assay type: functional, Homo sapiens; summary of the method: as §1
DU-145 [7] = experiment: Percent growth of NCI cell line, prostate: DU-145 exposed for 48 hr at 10e-8 concentration; assay type: functional, Homo sapiens; summary of the method: as §1
786-0 [8] = experiment: Percent growth of NCI cell line, renal: 786-0 exposed for 48 hr at 10e-4 concentration; assay type: functional, Homo sapiens; summary of the method: as §1
LoVo [9] = experiment: Cytotoxicity activity on LoVo human adenocarcinoma cell line after 1 hr of drug exposure; assay type: functional, cell-based
Summary of the method: (§3)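 LoVo (sensitive) and LoVo/Dx (resistant) human colon adenocarcinoma cells seeded at 2.5 × 10^5 cells/mL medium; drug solutions added to culture. IC50 = drug concentration inhibiting cell growth by 50%, assays in triplicate.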

SNB-19 [10] = experiment: Percent growth of NCI cell line, CNS: SNB-19 exposed for 48 hr at 10e-4 concentration; assay type: functional, Homo sapiens; summary of the method: as §1
[11] = Percent growth of NCI cell line, leucemia K562 exposed for 48 hr at 10e-8 concentration; assay type: functional, Homo sapiens; summary of the method: as §1
HCT-15 [12] = experiment: Percent growth of NCI cell line, colon: HCT-15 exposed for 48 hr at 10e-6 concentration; assay type: functional, Homo sapiens; summary of the method: as §1
OVCAR-4 [13] = experiment: Percent growth of NCI cell line, ovarian: OVCAR-4 exposed for 48 hr at 10e-8 concentration; assay type: functional, Homo sapiens; summary of the method: as §1
MCF7 [14] = experiment: Percent growth of NCI cell line, breast: MCF-7 exposed for 48 hr at 10e-6 concentration; assay type: functional, Homo sapiens; summary of the method: as §1
SNB-19 [15] = experiment: Percent growth of NCI cell line, CNS: SNB-19 exposed for 48 hr at 10e-6 concentration; assay type: functional, Homo sapiens; summary of the method: as §1
NCI-H460 [16] = experiment: Percent growth of NCI cell line, lung-nsc: NCI-H460 exposed for 48 hr at 10e-8 concentration; assay type: functional, Homo sapiens; summary of the method: as §1
MCF7 [17] = experiment: Percent growth of NCI cell line, breast: MCF-7 exposed for 48 hr at 10e-8 concentration; assay type: functional, Homo sapiens; summary of the method: as §1
LOX IMVI [18] = experiment: Percent growth of NCI cell line, melanoma: LOX IMVI exposed for 48 hr at 10e-6 concentration; assay type: functional, Homo sapiens; summary of the method: as §1
LoVo [19] = experiment: Cytotoxicity activity on LoVo human adenocarcinoma cell line after 144 hr of drug exposure; assay type: functional, cell-based; summary of the method: as §2
SNB-19 [20] = experiment: Percent growth of NCI cell line, CNS: SNB-19 exposed for 48 hr at 10e-8 concentration; assay type: functional, Homo sapiens; summary of the method: as §1
LoVo [21] = experiment: Cytotoxicity activity on LoVo/Dx human adenocarcinoma cell line after 1 hr of drug exposure; assay type: functional, cell-based; summary of the method: as §3
NCI-H460 [22] = experiment: Percent growth of NCI cell line, lung-nsc: NCI-H460 exposed for 48 hr at 10e-4 concentration; assay type: functional, Homo sapiens; summary of the method: as §1
OVCAR-4 [23] = experiment: Percent growth of NCI cell line, ovarian: OVCAR-4 exposed for 48 hr at 10e-4 concentration; assay type: functional, Homo sapiens; summary of the method: as §1
Calf thymus DNA = experiment: CT-DNA binding required to produce a 50% drop in fluorescence of DNA-bound ethidium.; assay type: nucleic-acid assay; details: Bos taurus
Summary of the method: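 Ethidium displacement from calf thymus DNA in 10 mM Na2HPO4, 10 mM NaH2PO4, 1 mM EDTA, pH 7.0, containing 1.26 μM ethidium bromide and 1 μM CT-DNA. Drug added serially from ~5 mM DMSO stock; 20 °C; fluorescence excitation 546 nm, emission 595 nm. C50 = drug concentration lowering DNA-bound ethidium fluorescence by 50%, mean of three determinations.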

NCI-H460 [24] = experiment: Percent growth of NCI cell line, lung-nsc: NCI-H460 exposed for 48 hr at 10e-6 concentration; assay type: functional, Homo sapiens; summary of the method: as §1
HCT-15 [25] = experiment: Percent growth of NCI cell line, colon: HCT-15 exposed for 48 hr at 10e-8 concentration; assay type: functional, Homo sapiens; summary of the method: as §1
DU-145 [26] = experiment: Percent growth of NCI cell line, prostate: DU-145 exposed for 48 hr at 10e-4 concentration; assay type: functional, Homo sapiens; summary of the method: as §1
HT-29 = experiment: In vitro cytotoxic potency against HT-29 (human colon adenocarcinoma) cell line.; assay type: functional, cell-based
HCT-15 [27] = experiment: Percent growth of NCI cell line, colon: HCT-15 exposed for 48 hr at 10e-4 concentration; assay type: functional, Homo sapiens; summary of the method: as §1
786-0 [28] = experiment: Percent growth of NCI cell line, renal: 786-0 exposed for 48 hr at 10e-6 concentration; assay type: functional, Homo sapiens; summary of the method: as §1
LOX IMVI [29] = experiment: Percent growth of NCI cell line, melanoma: LOX IMVI exposed for 48 hr at 10e-8 concentration; assay type: functional, Homo sapiens; summary of the method: as §1
LOX IMVI [30] = experiment: Percent growth of NCI cell line, melanoma: LOX IMVI exposed for 48 hr at 10e-4 concentration; assay type: functional, Homo sapiens; summary of the method: as §1
[31] = Percent growth of NCI cell line, leucemia K562 exposed for 48 hr at 10e-6 concentration; assay type: functional, Homo sapiens; summary of the method: as §1

SMILES | C50 (Calf thymus DNA) [µM] | Growth (OVCAR-4 [1]) [%] | Growth (DU-145 [2]) [%] | Growth (786-0 [3]) [%] | Growth [4] [%] | Growth (MCF7 [6]) [%] | Growth (DU-145 [7]) [%] | Growth (786-0 [8]) [%] | Growth (SNB-19 [10]) [%] | Growth [11] [%] | Growth (HCT-15 [12]) [%] | Growth (OVCAR-4 [13]) [%] | Growth (MCF7 [14]) [%] | Growth (SNB-19 [15]) [%] | Growth (NCI-H460 [16]) [%] | Growth (MCF7 [17]) [%] | Growth (SNB-19 [20]) [%] | Growth (NCI-H460 [22]) [%] | Growth (OVCAR-4 [23]) [%] | IC50 (HT-29) [nM] | other results
CN(C)CCn1c(=O)c2ccc3c4c(nn3CCN(C)C)c3ccccc3n(c1=O)c24 | 0.0018 | -36 | -16 | 27 | -67 | -95 | 60 | -90 | -41 | 61 | -29 | 51 | -41 | -3 | 30 | 63 | 66 | -79 | -56 | 37 | IC50 (LoVo [5]): 3.9 nM; IC50 (LoVo [9]): 290 nM; Growth (LOX IMVI [18]): -32%; IC50 (LoVo [19]): 12 nM; IC50 (LoVo [21]): 79 nM; Growth (NCI-H460 [24]): -44%; Growth (HCT-15 [25]): 48%; Growth (DU-145 [26]): -37%; Growth (HCT-15 [27]): -85%; Growth (786-0 [28]): -42%; Growth (LOX IMVI [29]): 65%; Growth (LOX IMVI [30]): -93%; Growth [31]: -27%
CN(C)CCn1c(=O)c2ccc3c4c(nn3CCN3CCCCC3)c3cc([N+](=O)[O-])ccc3n(c1=O)c24 | 0.01 |  |  |  |  |  |  |  |  |  |  |  |  |  |  |  |  |  |  | 0.21 | 
COc1ccc2c(c1)c1nn(CCN3CCCC3)c3ccc4c(=O)n(CCN(C)C)c(=O)n2c4c13 | 0.065 |  |  |  |  |  |  |  |  |  |  |  |  |  |  |  |  |  |  | 0.17 | 
CN(C)CCn1c(=O)c2ccc3c4c(nn3CCN3CCCCC3)c3cc(N)ccc3n(c1=O)c24 | 0.006 |  |  |  |  |  |  |  |  |  |  |  |  |  |  |  |  |  |  | 0.17 | 
COc1ccc2c(c1)c1nn(CCN3CCCCC3)c3ccc4c(=O)n(CCN(C)C)c(=O)n2c4c13 | 0.0099 | -84 | -51 | 20 | -12 | -12 | 39 | -67 | -54 | 39 | -34 | 15 | 4 | 8 | 22 | 42 | 55 | -57 | -89 | 0.04 | Growth (NCI-H460 [24]): -36%; Growth (HCT-15 [25]): 24%; Growth (DU-145 [26]): -91%; Growth (HCT-15 [27]): -61%; Growth (786-0 [28]): -41%; Growth [31]: 12%

Second part, led by results:

C50 (Calf thymus DNA) [µM] | SMILES | Growth (OVCAR-4 [1]) [%] | Growth (DU-145 [2]) [%] | Growth (786-0 [3]) [%] | Growth [4] [%] | Growth (MCF7 [6]) [%] | Growth (DU-145 [7]) [%] | Growth (786-0 [8]) [%] | Growth (SNB-19 [10]) [%] | Growth [11] [%] | Growth (HCT-15 [12]) [%] | Growth (OVCAR-4 [13]) [%] | Growth (MCF7 [14]) [%] | Growth (SNB-19 [15]) [%] | Growth (NCI-H460 [16]) [%] | Growth (MCF7 [17]) [%] | Growth (SNB-19 [20]) [%] | Growth (NCI-H460 [22]) [%] | Growth (OVCAR-4 [23]) [%] | IC50 (HT-29) [nM] | other results
0.056 | CN(C)CCn1c(=O)c2ccc3c4c(nn3CCN(C)C)c3cc(O)ccc3n(c1=O)c24 | -19 | 0 | 43 | -66 | -64 | 71 | -82 | -72 | 84 | 21 | 70 | -17 | -1 | 71 | 60 | 65 | -74 | -60 | 39 | IC50 (LoVo [5]): 170 nM; IC50 (LoVo [9]): 220 nM; Growth (LOX IMVI [18]): -48%; IC50 (LoVo [19]): 11 nM; IC50 (LoVo [21]): 80 nM; Growth (NCI-H460 [24]): -23%; Growth (HCT-15 [25]): 85%; Growth (DU-145 [26]): -50%; Growth (HCT-15 [27]): -68%; Growth (786-0 [28]): -11%; Growth (LOX IMVI [29]): 63%; Growth (LOX IMVI [30]): -79%; Growth [31]: 7%
0.037 | O=C1c2c(O)ccc(O)c2C(=O)c2c(NCCNCCO)ccc(NCCNCCO)c21 |  |  |  |  |  |  |  |  |  |  |  |  |  |  |  |  |  |  |  | 
0.12 | CN(C)CCCn1nc2c3ccccc3n3c(=O)n(CCN(C)C)c(=O)c4ccc1c2c43 |  |  |  |  |  |  |  |  |  |  |  |  |  |  |  |  |  |  | 68 | 
0.07 | CN(C)CCn1c(=O)c2ccc3c4c(nn3CCN(C)C)c3cc([N+](=O)[O-])ccc3n(c1=O)c24 | -55 | -16 | 36 | -38 | -93 | 82 | -99 | -93 | 82 | -4 | 57 | -12 | 2 | 47 | 81 | 75 | -94 | -96 | 0.98 | IC50 (LoVo [5]): 13 nM; IC50 (LoVo [9]): 520 nM; Growth (LOX IMVI [18]): 5%; IC50 (LoVo [19]): 16 nM; IC50 (LoVo [21]): 190 nM; Growth (NCI-H460 [24]): -19%; Growth (HCT-15 [25]): 68%; Growth (DU-145 [26]): -94%; Growth (HCT-15 [27]): -89%; Growth (786-0 [28]): -25%; Growth (LOX IMVI [29]): 79%; Growth (LOX IMVI [30]): -89%; Growth [31]: 6%
0.0066 | CN(C)CCCn1nc2c3cc(O)ccc3n3c(=O)n(CCN(C)C)c(=O)c4ccc1c2c43 |  |  |  |  |  |  |  |  |  |  |  |  |  |  |  |  |  |  | 61 | 
